Experimental data: article PMC5376495 (ACS combinatorial science, 2017)
Where a SMILES comes first, the peptide text is derived from it. [ ]: non-standard residue; d: D form. The star is where a group is joined. Benzoyl(4-tBu) = CC(C)(C)c1ccc(C(=O)*)cc1; Lys(Et2) = CCN(CC)CCCC[C@H](N)C(=O)O

Experiments:
[1] = tested on: PRC2 complexes containing EED mutations (F97A, W364A, Y365A); experiment: PRC2 methyltransferase assay with EED aromatic cage mutants; format: biochemical
Method in brief: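 EZH2:EED:SUZ12 complexes carrying EED cage mutations made by site-directed mutagenesis, co-expressed in baculovirus-infected Sf9 cells, and FLAG-affinity purified like wild type. Reaction ran 1 h at 23 °C in 20 mM Tris-HCl pH 8, 5 mM DTT, 0.01% Triton X-100 with 1 µM 3H-SAM, 1 µM biotinylated H3(21–44), and 20 nM complex. Stopped by adding 7.5 M guanidine-HCl. Scintillation proximity read-out on streptavidin Flash-plates after 2 h. Normalised to no-compound (100%) and no-enzyme (0%) CPM.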

EED = EED (Homo sapiens, UniProt O75530); conditions: cited from earlier work
Chain of EED (O75530 whole entry): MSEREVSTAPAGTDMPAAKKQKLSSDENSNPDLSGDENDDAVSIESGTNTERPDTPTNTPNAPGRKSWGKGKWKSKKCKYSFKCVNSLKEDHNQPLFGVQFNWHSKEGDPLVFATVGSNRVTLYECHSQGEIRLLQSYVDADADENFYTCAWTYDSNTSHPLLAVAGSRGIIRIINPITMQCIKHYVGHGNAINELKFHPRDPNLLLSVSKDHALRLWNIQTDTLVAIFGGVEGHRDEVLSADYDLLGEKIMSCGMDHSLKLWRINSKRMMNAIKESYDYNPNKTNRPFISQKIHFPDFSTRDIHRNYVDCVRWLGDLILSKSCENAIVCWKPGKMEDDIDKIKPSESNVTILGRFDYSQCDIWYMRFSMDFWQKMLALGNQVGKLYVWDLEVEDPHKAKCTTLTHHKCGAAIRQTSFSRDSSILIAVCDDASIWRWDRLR

| Structure (SMILES) | inhibition of basal catalytic activity of PRC2 with EED mutants [1] | affinity for EED in solution-based assays (EED) |
| --- | --- | --- |
| CCCc1cc(C)[nH]c(=O)c1CNC(=O)c1cc(-c2ccc(N3CCN(C(C)C)CC3)nc2)cc2c1cnn2C(C)C [UNC1999] | completely abrogates the activity |  |
| CCN(CC)CCCC[C@H](NC(=O)[C@H](CC(C)C)NC(=O)[C@H](C)NC(=O)[C@H](Cc1ccccc1)NC(=O)c1ccc(C(C)(C)C)cc1)C(=O)N[C@@H](CO)C(=O)OC [UNC3866] ({Benzoyl(4-tBu)}-FAL[Lys(Et2)]S-OMe) |  | lack of affinity |
